{"data": "Measurements pooled from the literature", "target": "Casein kinase I isoform gamma-1 (CSNK1G1, Homo sapiens, UniProt Q9HCP0)", "note": "Each line is one published result; the experiments were not run side by side."}
{"Structure (SMILES)": "Cc1cnn2ncc(-c3ccnc(N(C)C)n3)c2c1", "test": "binding", "conditions": "1 µM", "remaining binding [%]": 73}
{"Structure (SMILES)": "CCCCN(CCCC)C(=O)CN1C[C@H](c2cc(OC)c3c(c2)OCO3)[C@@H](C(=O)O)[C@@H]1CC(C)(C)CCC", "test": "cell-free assay, competition with immobilised ligand", "conditions": "1 µM", "remaining binding [%]": 100}
{"Structure (SMILES)": "O=C(NCCCN1CCOCC1)c1ccc(Nc2ncc(Cl)c(-c3ccc(Cl)s3)n2)cc1", "test": "binding, competition with immobilised ligand", "conditions": "1 µM", "remaining binding [%]": 88}
{"Structure (SMILES)": "C[C@@H]1CN(c2cc(-c3nn(C)c4ccc(OC5(C)CC5)cc34)ncn2)C[C@H](C)O1", "test": "cell-free assay, competition with immobilised ligand", "conditions": "1 µM", "remaining binding [%]": 89}
{"Structure (SMILES)": "N[C@H]1CCN(c2nccc(-c3cnn4ncccc34)n2)C1", "test": "binding", "conditions": "1 µM", "remaining binding [%]": 82}
{"Structure (SMILES)": "C[C@@H]1CN(c2cc(-c3n[nH]c4ccc(OC5(C)CC5)cc34)ncn2)C[C@H](C)O1", "test": "cell-free assay, competition with immobilised ligand", "conditions": "0.1 µM", "remaining binding [%]": 100}
{"Structure (SMILES)": "CN(C)c1nccc(-c2cnn3ncccc23)n1", "test": "binding", "conditions": "1 µM", "remaining binding [%]": 100}
{"Structure (SMILES)": "COc1ncc2cc3ccccc3nc2c1C#N", "test": "cell-free assay, competition with immobilised ligand", "conditions": "5 µM", "remaining binding [%]": 100}
{"Structure (SMILES)": "CN(C)c1nccc(-c2cnc3ncccn23)n1", "test": "binding", "conditions": "1 µM", "remaining binding [%]": 81}
{"Structure (SMILES)": "Nc1ncc2c(n1)-c1c([nH]c3ccc(C#CC4CC4)cc13)CCCC2", "test": "binding, competition with immobilised ligand", "conditions": "1 µM", "remaining binding [%]": 79}
{"Structure (SMILES)": "COc1cnc(Nc2cccc(S(N)(=O)=O)c2)nc1N1CCN(c2ccccc2)CC1", "test": "binding, competition with immobilised ligand", "conditions": "1 µM", "remaining binding [%]": 100}
{"Structure (SMILES)": "O=C(NCC1CCOCC1)c1n[nH]cc1NC(=O)c1c(F)cccc1F", "test": "binding, competition with immobilised ligand", "conditions": "1 µM", "remaining binding [%]": 78}
{"Structure (SMILES)": "NS(=O)(=O)c1cc(NC(=O)Cc2ccccc2)ccc1Oc1cccc(Cl)c1", "test": "cell-free assay, competition with immobilised ligand", "conditions": "1 µM", "remaining binding [%]": 89}
{"Structure (SMILES)": "FC(F)(F)Oc1cccc(-c2cnc3ccc(-c4ccncc4)nn23)c1", "test": "cell-free assay, competition with immobilised ligand", "conditions": "5 µM", "remaining binding [%]": 67}
{"Structure (SMILES)": "C[C@H]1CCN(c2nccc(-c3cnn4ncccc34)n2)C1", "test": "binding", "conditions": "1 µM", "remaining binding [%]": 85}
{"Structure (SMILES)": "Cn1nc(C(=O)NCc2ccc(C(=O)O)cc2)cc1-c1ccc2[nH]ccc2c1", "test": "cell-free assay, competition with immobilised ligand", "conditions": "0.1 µM", "remaining binding [%]": 91}
{"Structure (SMILES)": "CCN1CCN(Cc2ccc(C(=O)Nc3ccc(C)c(Oc4ccc5c(c4)CC(=O)N5)c3)cc2C(F)(F)F)CC1", "test": "binding, competition with immobilised ligand", "conditions": "1 µM", "remaining binding [%]": 100}
{"Structure (SMILES)": "O=C(c1ccc(Nc2ncc(Cl)c(-c3ccc(Cl)s3)n2)cc1)N1CCC(N2CCCC2)CC1", "test": "binding, competition with immobilised ligand", "conditions": "1 µM", "remaining binding [%]": 80}
{"Structure (SMILES)": "COc1cccc(CNC(=O)c2nc3scc(COCc4ccc(C(=O)O)cc4)c3c(=O)[nH]2)c1", "test": "cell-free assay, competition with immobilised ligand", "conditions": "1 µM", "remaining binding [%]": 100}
